Source: ChEMBL document CHEMBL4038330, “Discovery of Potent Orally Active Protease-Activated Receptor 1 (PAR1) Antagonists Based on Andrographolide” (J Med Chem, 2017)

How the values were obtained:
Rattus norvegicus = test: Toxicity in Wistar rat assessed as behavioral abnormalities at 5 mg/kg, po measured up to 24 hrs post dose; format: organism-based; conditions: in vivo
Procedure, shortened: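 Male Wistar rats given 1 mg/kg iv or 5 mg/kg intragastrically. Behaviour observed for abnormalities over the 24 h sampling period.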

Plasma = test: Drug metabolism in Wistar rat plasma assessed as [M2-2H] metabolite formation at 5 mg/kg, po administered as single dose measured at 3 hrs post dose by LC-HRMS analysis; format: ADME, organism-based; conditions: in vivo
Procedure, shortened: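 Rats dosed orally at 10 mg/kg or 5 mg/kg. Plasma taken at 3.0 h after dosing. Parent and metabolites detected by extracted ion chromatograms.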

Cavia porcellus [1] = test: In vivo antagonist activity at PAR1 in guinea pig assessed as inhibition of TRAP-stimulated platelet aggregation at 10 mg/kg, po pretreated for 2 hrs followed by TRAP stimulation measured after 5 mins; format: functional
Cavia porcellus [2] = test: In vivo antagonist activity at PAR1 in guinea pig assessed as inhibition of thrombin-stimulated platelet aggregation at 10 mg/kg, po pretreated for 2 hrs followed by thrombin stimulation measured after 5 mins; format: functional
[3] = test system: collagen-stimulated platelet aggregation; test: Toxicity in guinea pig assessed as inhibition of collagen-stimulated platelet aggregation at 30 mg/kg, po pretreated for 2 hrs followed by collagen stimulation measured after 5 mins; format: organism-based, Cavia porcellus; conditions: in vivo
[4] = Apparent terminal half life in Wistar rat at 1 mg/kg, iv administered as bolus dose measured up to 24 hrs post dose by HPLC-MS/MS analysis; format: ADME, organism-based; conditions: in vivo, read-out: betat1/2(app) (converted)
Procedure, shortened: (§1)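 Male Wistar rats, n = 6 per group, given 1 mg/kg intravenously or 5 mg/kg intragastrically. Blood concentrations followed over 24 h. Non-compartmental analysis; values as median ± SD. Bioavailability from oral versus intravenous exposure.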

[5] = Apparent volume of distribution in Wistar rat at 1 mg/kg, iv administered as bolus dose measured up to 24 hrs post dose by HPLC-MS/MS analysis; format: ADME, organism-based; conditions: in vivo, read-out: Vd(app); procedure, shortened: as §1
[6] = Cmax in Wistar rat at 1 mg/kg, iv administered as bolus dose measured up to 24 hrs post dose by HPLC-MS/MS analysis; format: ADME, organism-based; set-up: dose 1 mg/kg, route intravenous; conditions: in vivo; procedure, shortened: as §1
[7] = Apparent terminal half life in Wistar rat at 5 mg/kg, po measured up to 24 hrs post dose by HPLC-MS/MS analysis; format: ADME, organism-based; conditions: in vivo, read-out: betat1/2(app) (converted); procedure, shortened: as §1
[8] = Apparent clearance in Wistar rat at 5 mg/kg, po measured up to 24 hrs post dose by HPLC-MS/MS analysis; format: ADME, organism-based; conditions: in vivo, read-out: CL(app) (converted); procedure, shortened: as §1
[9] = Cmax in Wistar rat at 5 mg/kg, po measured up to 24 hrs post dose by HPLC-MS/MS analysis; format: ADME, organism-based; set-up: dose 5 mg/kg, route oral; conditions: in vivo; procedure, shortened: as §1

Drug metabolism (Plasma): Metabolite_Detected
half-life [4]: 2 h
Vd [5]: 5.7 L/kg
Cmax [6]: 1730 ng/mL
half-life [7]: 3.1 h
CL/F [8]: 75 mL/min/kg
Cmax [9]: 229 ng/mL
SMILES: CC1CC[C@@H]2C(C)(C)[C@H](O)CC[C@@]2(C)[C@@H]1/C=C/c1ccc(-c2cccc(F)c2)cn1 (single isomer, unassigned)
Activity (Rattus norvegicus): Non-Toxic
inhibition in vivo at 10 mg/kg (Cavia porcellus [1]): 87.6%
inhibition in vivo at 10 mg/kg (Cavia porcellus [2]): 66.9%
inhibition at 5 min [3]: 6.8%
